Most compounds without a hit are left out; they make up all but 2% or so of the library.
PPC-1+TRAIL kill – compounds killing PPC-1 cancer cells with TRAIL present, primary screen, TRAIL potentiator project, ATPLite luminescence, uHTS. cell killing (% activity), % at 4 µM or 5 µM. PPC-1 cells + TRAIL, ATPLite viability luminescence. 0.41% of 220,000 active;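 active means cell killing above 50% in the first pass at 4 µM, then a duplicate retest at 5 µM averaging 50% or more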;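 further: plate controls were cells with TRAIL plus DMSO for no effect and medium-only wells lacking cells for full effect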
FLuc act counter – FLuc activators, initial screening, artefact control for FLuc-dependent activation tests, biochemical, ATPlite luminescence; ATPlite luciferase biochemical, 10 min; 0 = ATP-free wells, 1 = DMSO control; activation factor at 10 µM; 200,000 tested, under 10 active; AID 1027, 2008;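 active means luciferase activation factor, scaled between plate controls, of at least 2 with compound at 10 µM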
Target sequence (P08659 whole entry, looked up): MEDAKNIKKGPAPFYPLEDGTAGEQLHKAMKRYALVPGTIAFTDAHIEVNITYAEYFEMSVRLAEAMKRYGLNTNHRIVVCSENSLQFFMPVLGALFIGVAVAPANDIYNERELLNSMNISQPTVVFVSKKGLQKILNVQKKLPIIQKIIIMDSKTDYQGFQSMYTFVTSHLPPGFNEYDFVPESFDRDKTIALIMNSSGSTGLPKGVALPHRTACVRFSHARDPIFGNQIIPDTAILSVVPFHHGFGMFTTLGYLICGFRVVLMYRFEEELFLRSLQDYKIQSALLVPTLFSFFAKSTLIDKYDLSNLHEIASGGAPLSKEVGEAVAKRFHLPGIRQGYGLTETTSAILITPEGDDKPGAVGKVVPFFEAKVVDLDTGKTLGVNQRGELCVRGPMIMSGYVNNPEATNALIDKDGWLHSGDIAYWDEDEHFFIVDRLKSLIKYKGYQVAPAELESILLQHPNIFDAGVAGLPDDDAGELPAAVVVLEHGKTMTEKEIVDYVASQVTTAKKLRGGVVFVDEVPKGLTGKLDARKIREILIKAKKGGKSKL
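System: luciferase plus luciferin reagent, cell-free; medium: PBS as buffer for the ATP substrate; dosing: test compounds dosed from 2 mM stocks in 100% DMSO; timing: 10 min post-reagent at room temperature; measured by: luminescence measurement of luciferase light output; evaluation: luciferase activation, seen as luminescence increase over controls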
TRAIL sens C8 – viability loss with TRAIL in NB7+C8 cells, primary screen, TRAIL sensitizer project, cell-based, ATPlite luminescence; 1% of 360,000 active; inhibition (viability loss, TRAIL sensitization), % at 10 µM;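 active means compounds causing at least 50% loss of cell viability in the single-dose screen, relative to plate controls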
FLuc inhib CS – firefly luciferase enzyme inhibitors, primary screen, artefact control for luciferase-based inhibitor screens, biochemical, luminescence, ATPLite; 10 min; AID 1006, 2008; 1.5% of 200,000 active; Luciferin 4-monooxygenase (Photinus pyralis), P08659; inhibition, % at 10 µM;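 active means inhibition above about 50% when tested at 10 µM, limit read from the data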
HSP90 refold inh – HSP90 inhibitors, primary screen, cell lysate, luminescence. AID 1789, 2009. Rabbit reticulocyte lysate, luciferase refolding luminescence, 3 h. inhibition, % at 5.6 µM. 0.91% of 290,000 active. Heat shock protein HSP 90 (rabbit reticulocyte lysate; luciferase refolding);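 active means inhibition above the screen-wide mean plus 3 SD, computed separately per campaign, cut at about 16% in these data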;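 further: 0% = DMSO wells and 100% = 60 µM geldanamycin wells; inhibitors lower the luminescence because luciferase stays unfolded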
HSP90 inh confirm – HSP90 inhibitors, confirmation, cell lysate, luminescence; inhibition, % at 5.9 µM; shares compounds with HSP90 refold inh; rabbit reticulocyte lysate, luciferase refolding luminescence, 3 h; 64% of 2,300 active; in the data active means inhibition above about 18%;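 further: 0% = vehicle wells and 100% = reference inhibitor wells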
FLuc counter – firefly luciferase inhibitors, HSP90 counter-screen, confirmation, artefact control for HSP90 inhibitor project, biochemical, luminescence, triplicate; shares compounds with HSP90 refold inh; purified native firefly luciferase; inhibition, % at 5.9 µM; 48% of 2,300 active; AID 1847, 2009;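 active means inhibition above the mean inhibition of all tested sample wells plus 3 SD, cut at about 10% in these data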;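 further: 0% = DMSO with luciferase and 100% = wells lacking luciferase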
The depositor's hits bear a star; / = no result shown.

SMILES | PPC-1+TRAIL kill | FLuc act counter | TRAIL sens C8 | FLuc inhib CS | HSP90 refold inh | HSP90 inh confirm | FLuc counter
Nc1nc(=S)c2[nH]c(=S)[nH]c2[nH]1 | / | / | 0.0 | / | / | / | /
C/C=C(\C)CN1CCCC(CO)(Cc2ccccc2)C1 (stereo unspecified) | 7.2 | 1.1 | 10.0 | -5.8 | 3.2 | / | /
Cc1nc(N)sc1-c1csc(Nc2ccccc2)n1 | 13.8 | 1 | -8.4 | 3.8 | 25.5* | -5.0 | -16.1
COc1ccc(NC(=O)c2ccc(COCC(F)(F)C(F)F)cc2)cc1 | 15.2 | 0.9 | -2.3 | 9.9 | 18.9* | -2.6 | -7.6
CCc1ccccc1C1=CC(=O)C[C@H](c2ccc(OC)cc2)C1 | / | / | -7.9 | / | / | / | /
CCN(CC)c1ccc(NC(=O)c2ccc3c(c2)OCO3)c(C)c1 | / | / | 11.7 | / | -0.3 | / | /
O=C(OCc1cn([C@@H]2CN(Cc3cccs3)[C@@H](c3ccc(Cl)cc3)C[C@H]2O)nn1)c1ccccc1 | / | / | 9.0 | / | / | / | /
CCN(CC)c1ccc(NC(=O)Nc2ccc(C(C)=O)cc2)cc1 | -4.1 | 1 | 5.2 | -2.5 | 0.1 | / | /
CC(=O)COC(=O)c1ccc2noc(-c3ccccc3)c2c1 | / | / | 8.0 | / | 19.7* | 5.4 | -11.9
O=C(NCc1ccccc1)c1cccc(NC(=O)C2CCCC2)c1 | / | / | -3.0 | / | / | / | /
COc1ccc(NC(=O)Nc2nc(C(N)Cc3ccc(C(F)(F)F)cc3)cs2)cc1 (stereo unspecified) | / | / | 48.5 | / | / | / | /
Cc1ccc(-c2cn3c(n2)SCC3)cc1 | 17.6 | 0.5 | 16.9 | 45.4 | -2.1 | / | /
NC(=O)c1cnccc1C=Cc1ccccc1 | / | / | -3.8 | / | / | / | /
COc1nc(C)ccc1-c1noc(-c2ccco2)n1 | 21.6 | 0.4 | 22.6 | 57.7* | 18.6* | 32.7* | 24.3*
N/C(=N\N=C\c1cccc([N+](=O)[O-])c1)c1nonc1N | 7.5 | / | -18.6 | / | 4.3 | / | /
Cc1cccc(C(=O)Nc2nc(C)c(C(=O)Nc3ccc4c(c3)CCC4)s2)c1 | 20.5 | 0.9 | -42.9 | 7.6 | 79.7* | 82.9* | 15.1*
CC1=NN(c2ccc(C(=O)O)cc2)C(=O)/C1=C\c1ccc(OC(=O)c2cccs2)cc1 | -18.4 | 0.9 | -5.2 | 6.0 | 26.4* | 4.5 | 17.0*
CC(O)CCc1nc2ccc(C(=O)O)cc2[nH]1 (stereo unspecified) | 0.6 | 1.1 | 7.4 | -6.2 | 8.6 | / | /
CC(C)c1ccc(/C=N/Nc2ccc(C(=O)O)cc2)cc1 | 39.0 | 0.5 | 15.3 | 48.7 | 61.3* | 89.6* | 84.9*
COc1ccc(C(=O)N2CCOCC2)cc1S(=O)(=O)N1CCCc2ccccc21 | 17.5 | 1 | -1.9 | -2.8 | 20.1* | 0.8 | -6.1
Cc1nc(N)sc1-c1csc(Nc2cccc(C(=O)O)c2)n1 | / | / | 6.9 | / | 15.4 | / | /
CNC(=S)N1CCN(S(=O)(=O)c2ccc3ccccc3c2)CC1 | / | / | 1.4 | / | -0.8 | / | /
Cc1cccc(NC(=S)NC(=O)/C=C/c2ccco2)c1 | -16.8 | 1 | -11.5 | -2.9 | 2.0 | / | /
N/C(=N\OC(=O)/C=C/c1ccccc1Cl)c1ccccn1 | 27.9 | 0.3 | 30.7 | 74.0* | 28.4* | 55.2* | 56.9*
O=C(/C=C/c1ccc([N+](=O)[O-])cc1)c1cccs1 | 19.2 | / | 25.4 | / | -0.3 | / | /
SMILES | PPC-1+TRAIL kill | FLuc act counter | TRAIL sens C8 | FLuc inhib CS | HSP90 refold inh | HSP90 inh confirm | FLuc counter
COc1ccc(OC)c(C(C(=O)NC2CCCCC2)N(Cc2ccco2)C(=O)c2ccccn2)c1 (stereo unspecified) | / | / | -3.9 | / | 5.5 | / | /
CN(C)CCCN(C(=O)CCSc1ccccc1)c1nc2cc3c(cc2s1)OCO3 | 24.6 | 1 | 0.9 | -1.1 | 56.9* | -3.2 | -12.7
COc1ccc2c(c1OC)C(=O)OC2Nc1nc(-c2cc3ccccc3oc2=O)cs1 (stereo unspecified) | 7.6 | 0.6 | 43.6 | 36.2 | 63.6* | 13.6 | 2.3
O=C(N/N=C/c1ccccn1)c1ccco1 | 17.2 | 0.9 | 31.2 | 6.2 | -4.4 | / | /
O=C(Nc1ccccc1)c1cn2ccccc2n1 | 48.4 | / | 58.4* | / | 37.3* | 59.4* | 41.2*
CCn1c(C)cc(C(=O)CN2C(=O)c3ccccc3S2(=O)=O)c1C | / | / | 34.4 | / | / | / | /
Cc1cc(C)cc(NC(=O)N(CCC#N)Cc2cccs2)c1 | 15.5 | / | -0.7 | / | 1.9 | / | /
Clc1ccc(-c2nnc(NC3=NCCCCC3)o2)cc1 | 48.1 | 0.2 | 47.4 | 77.6* | 45.2* | 71.2* | 67.9*
O=C(CCNS(=O)(=O)c1cccc2nsnc12)Nc1ccc2c(c1)OCCO2 | -14.2 | 1.1 | -18.9 | -5.9 | 4.4 | / | /
O=c1c(C=NCc2cccnc2)c(C(F)(F)F)[nH]n1-c1nc2ccccc2s1 | / | 0.3 | 44.9 | 73.8* | 41.7* | 35.3* | 11.4*
CC(C)(C)c1ccc(C(=O)NCCOc2ccccc2F)cc1 | / | / | 19.0 | / | 62.9* | 80.0* | 78.2*
COc1ccc2cc(C(=O)N/N=C/c3sc4ccccc4c3O)ccc2c1 | 19.9 | 0.3 | 37.8 | 71.9* | 17.5* | 0.0 | -9.8
O=C(c1ccc(Cl)cc1)N1CCc2ccccc21 | / | / | -12.6 | / | 18.1* | -8.8 | -13.5
CC(=NNC(=S)Nc1ccccc1)c1ccccn1 | / | / | -9.4 | / | / | / | /
Nc1cccc2c1C(=O)N(C(=O)/C=C/c1ccc(F)cc1)C2=O | 10.0 | 0.5 | 12.3 | 51.5* | 28.4* | 11.9 | -12.9
COc1ccc(/C=N/Nc2ccc(C(=O)O)cc2)cc1Br | 5.9 | 0.8 | 1.1 | 20.5 | 59.9* | 76.5* | 76.4*
CCC(=O)N1CCN(c2ccc(NC(=O)c3ccco3)cc2Cl)CC1 | / | / | -10.2 | / | 1.4 | / | /
Cc1cccc(-n2ncc3c2CCCC3NC(=O)CCc2cccnc2)c1C (stereo unspecified) | / | / | 12.0 | / | -1.2 | / | /
COc1cc(OC)c(C2C=CC(=O)CC2)c(OC)c1 (stereo unspecified) | / | / | -4.4 | / | / | / | /
CCC(=O)Nc1ccccc1C(=O)OCC(=O)c1ccc2ccccc2c1 | 5.7 | 1 | 0.7 | -0.1 | 5.1 | / | /
O=C(Nc1cc2ccccc2oc1=O)c1ccccc1 | 48.5 | 0.3 | 55.2* | 67.4* | 25.4* | 85.8* | 73.8*
CCN1CCN(C2=C(NS(=O)(=O)c3ccc(NC(C)=O)cc3)C(=O)c3ccccc3C2=O)CC1 | / | / | 36.6 | / | 5.2 | / | /
COc1ccc(N2CCC(CNC(=S)Nc3cccc(OC)c3)C2)cc1 (stereo unspecified) | 14.4 | 1.1 | / | -7.1 | 18.1* | 0.5 | -9.6

Bioassay records (PubChem)
